Screening results (PubChem BioAssay)
CHRM5 PAM – positive allosteric modulators of human muscarinic M5 receptor; actives 0.3% (n = 360,000); CHO-K1 hM5, Fluo-8 calcium, ACh EC20 PAM; 0% = ACh EC20, 100% = ACh EC100; P08912; activation, % at 3 µM;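 active = activation above the run cutoff, the mean activation of all test compounds plus 3 SD, cut at about 18% in these data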
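Probe or stimulus: acetylcholine, EC20 level; Assay system: human M5 receptor in CHO-K1 cells; Schedule: compound preincubation 140 s before EC20 acetylcholine addition; Technique: intracellular calcium via Fluo-8 fluorescence; Dosing: single-point, 3 µM nominal; Read-out basis: percent activation from peak-over-basal fluorescence ratio, scaled EC20-to-EC100 acetylcholine; Repeats: one well per compound, no replicates.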
CHRM5 agonist – agonists of human muscarinic M5 receptor (CHRM5); CHO-K1 hM5 cells, Fluo-8 calcium fluorescence; 0% DMSO wells, 100% maximal acetylcholine response; P08912; activation, % at 3 µM; actives 0.19% (n = 360,000);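 active = activation above the run's mean over test compounds plus 3 SD, cut at about 23% in these data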;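 also: signal is peak over basal fluorescence ratio across the kinetic read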
M4 PAM – positive allosteric modulators of human muscarinic M4 receptor | CHO-K1 hM4/Gqi5, Fluo-8 calcium fluorescence, ACh EC20; 0% = ACh EC20, 100% = maximal ACh | activation, % at 3 µM | actives 0.4% (n = 360,000);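 active = activation above its plate's cutoff, the mean activation of sample wells plus 3 SD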
Target sequence (P08173 whole entry, looked up): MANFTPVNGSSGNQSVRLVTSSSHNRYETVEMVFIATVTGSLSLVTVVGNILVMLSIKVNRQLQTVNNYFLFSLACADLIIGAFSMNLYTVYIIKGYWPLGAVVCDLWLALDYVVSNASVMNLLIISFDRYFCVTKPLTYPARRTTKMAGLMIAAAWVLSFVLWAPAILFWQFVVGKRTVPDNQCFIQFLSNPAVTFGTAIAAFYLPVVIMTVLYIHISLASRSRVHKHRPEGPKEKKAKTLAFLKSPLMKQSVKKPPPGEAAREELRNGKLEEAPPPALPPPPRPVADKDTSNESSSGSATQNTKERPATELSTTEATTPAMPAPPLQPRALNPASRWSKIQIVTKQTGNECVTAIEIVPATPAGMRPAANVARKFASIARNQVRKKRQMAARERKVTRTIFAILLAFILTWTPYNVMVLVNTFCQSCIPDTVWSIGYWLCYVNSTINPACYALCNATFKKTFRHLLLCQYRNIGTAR
M4 antag – blocks acetylcholine activation of human M4 receptor; actives 0.73% (n = 360,000); P08173; CHO-hM4 cells, ACh EC80, Fluo-8 calcium fluorescence; inhibition, % at 3 µM;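 active = inhibition above its plate's cutoff, the mean inhibition of sample wells plus 3 SD, cut at about 27% in these data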;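 also: 0% = acetylcholine EC80 with DMSO and 100% = DMSO without agonist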
CHRM5 antagonist – CHRM5 antagonism in calcium assay; actives 0.59% (n = 360,000); inhibition, % at 3 µM; P08912; CHO-hM5 cells, Fluo-8 calcium fluorescence, ACh EC80;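 active = inhibition above a per-plate cutoff, the mean of that plate's test compounds plus 3 SD, cut at about 27% in these data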;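 also: 0% = acetylcholine EC80 with DMSO and 100% = DMSO without agonist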
CHRM4 agonist – CHRM4 agonism in calcium assay | P08173 | CHO-K1 hM4/Gqi5, Fluo-8 calcium fluorescence; vehicle 0%, full acetylcholine response 100% | activation, % at 3 µM | actives 0.14% (n = 360,000);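 active = activation above the run mean over all test wells plus 3 SD, cut at about 32% in these data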;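 also: peak over basal fluorescence ratio per well then scaled between controls; 0% = DMSO wells and 100% = acetylcholine at EC100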
Numbers without * were called inactive. Rows were chosen to be rich in hits. Some 1.8% of all compounds tested hit in one or more screens of this group.

SMILES	CHRM5 PAM	CHRM5 agonist	M4 PAM	M4 antag	CHRM5 antagonist	CHRM4 agonist
Cc1ccc(/C=C2\CCC3=C2OC(N)=C(C#N)C3c2ccc(C)cc2)cc1 (stereo not given)	-28	4	1	30*	33*	15
O=C(CCCCCn1c(=S)[nH]c2cc3c(cc2c1=O)OCO3)N1CCN(C2CCCCC2)CC1	-15	-5	-27	12	31*	10
CCc1nnc(NS(=O)(=O)c2ccc(NC(=S)NC(=O)/C=C/c3ccc(C(C)C)cc3)cc2)s1	-21	-7	-13	27*	12	-1
CN(C)C(C)(C)/C=C/C(O)(c1ccccc1)c1ccccc1	-30	-20	-16	70*	63*	7
CCOC(=O)Nc1nc2ccccc2s1	-5	2	-4	-1	3	1
O=C(Nc1cc(C(F)(F)F)cc(C(F)(F)F)c1)[C@H]1O[C@@H](n2ccc(=O)[nH]c2=O)[C@H](O)[C@@H]1O	3	2	1	-10	1	1
CC(C)(C)OC(=O)C[C@@H]1C/C=C\C[C@@H](CC(=O)N(CCO)Cc2ccccc2)C(=O)N[C@@H](c2ccccc2)COC1=O	-26	0	-2	4	29*	16
CCN(CC)c1ncn(Cc2c(Cl)cccc2Cl)c2ncnc1-2	-2	-9	52*	20	-17	1
C=CCN(c1ccc(C(=O)N2CCN(c3ccc(F)cc3)CC2)cc1)S(C)(=O)=O	-2	3	4	-3	42*	1
CN(C)c1nc(OCCOC(=O)c2ccccc2)nc(N(C)C)n1	-5	26*	1	2	-6	0
Cc1sc2ncnc(N3CCC(C(=O)N(C)CC(=O)Nc4ccccc4Cl)CC3)c2c1C	-16	-1	-2	11	-1	20
CCCC(=O)Nc1nc2ccc(S(=O)(=O)N3CCCCC3)cc2s1	-10	8	1	-8	3	7
CN1CCC(C2(O)c3ccccc3CSc3sccc32)CC1 (stereo not given)	-30	-14	-6	-1	11	1
Cc1cn([C@H]2C[C@H](O)[C@@H](/C=C/C(=O)NCc3ccc(N(C)C)cc3)O2)c(=O)[nH]c1=O	6	3	-6	8	17	0
CCn1c(/N=C/c2ccccc2O)nc2ccccc21	12	-4	5	-13	6	0
Cc1cc(Cl)ccc1OCCCC(=O)OCC(=O)Nc1cccc(S(N)(=O)=O)c1	-13	0	7	-15	15	3
CCOC(=O)Nc1ccc2c(c1)N(C(=O)N1CCN(C)CC1)c1ccccc1S2	-18	-7	-22	6	60*	5
Cc1ccc(NC(=O)c2ccc(-n3cncn3)c([N+](=O)[O-])c2)cc1	-4	1	0	1	4	5
CCCC/C(O)=C1\C(=O)CC(C)(C)CC1=Nc1ccc(OC)cc1	-1	-1	-17	30*	-2	-3
Nc1ccc2c(c1)Cc1cc([N+](=O)[O-])ccc1-2	-12	35*	-7	13	28*	11
CC(=O)c1cn(CCOc2cc(C)ccc2C)c2ccccc12	-23	0	-17	17	33*	12
O=C1c2cccc3c(O)ccc(c23)C(=O)N1c1ccc(Cl)cc1	-20	33*	-23	20	12	75*
O=c1ccc2cc(O)c(O)cc2o1	-12	25*	-2	3	4	0
O=C(NCCCN1CCCC1)c1ccc2c(c1)N(Cc1cccc(Cl)c1)C(=O)c1ccccc1S2(=O)=O	-2	-3	-5	7	3	1
Cc1ccc(NC(=O)CCNC(=O)Cn2cnc3ccccc3c2=O)cc1F	-2	-3	3	-5	10	3
SMILES	CHRM5 PAM	CHRM5 agonist	M4 PAM	M4 antag	CHRM5 antagonist	CHRM4 agonist
NC(=O)N/N=C/c1c(F)c(F)c(F)c(F)c1F	2	-1	3	-7	4	1
CCCc1c(C(=O)N/N=C(\C)CCc2ccccc2)nnn1-c1nonc1N	-2	-3	15*	-26	-12	2
CC(=O)N1CCN(c2ccc(NCc3ccc4c(c3)OCO4)cc2)CC1	-1	-1	23*	17	-7	2
CCOc1ccccc1OCCCC(=O)N1CCN(S(=O)(=O)c2ccccc2C#N)CC1	-4	1	0	-18	1	6
COc1ccc(CN(C)C(=O)c2ccc(OCC(=O)Nc3cccc(C(F)(F)F)c3)c(OC)c2)cc1	-13	5	-12	31*	16	16
O=C(CCC(=O)N(CC(=O)NC1CCCC1)C1CCCCC1)Nc1ccccn1	-4	-3	3	0	4	1
Cc1ccc2c(c1)CCCN2S(=O)(=O)c1cccc(C(=O)Nc2ccccc2C(=O)O)c1	2	-4	13	-12	-7	-1
COc1ccc(CSc2ccc(S(=O)(=O)N3CCCC3)cn2)cc1F	-13	-2	-10	0	5	15
CCC1=NN(C(=O)c2ccc(C)cc2)C(O)(c2ccc(Br)cc2)C1 (stereo not given)	0	-2	4	0	-2	-1
COC(=O)[C@@H](Cc1c[nH]c2ccccc12)NCc1ccc(B(O)O)cc1	6	0	2	-7	-6	3
O=C1NC(=Nc2ccccc2)SC1Cc1ccccc1 (stereo not given)	-11	-3	-4	-2	27*	18
CC1=C(C)C(=O)C(N2CCOCC2)=CC1=O	21*	7	9	2	12	2
CC(=O)N1CCN(C(=O)c2ccc(OC3CCN(CCc4ccccc4)CC3)cc2)CC1	-7	-9	-11	11	17	0
c1ccc2c(c1)OCC(CNc1ncnc3sccc13)O2 (stereo not given)	-17	6	-20	25	35*	16
O=C(c1ccc(Cl)cc1)C1CCN(Cc2ccccc2)CC1	-12	-23	-14	0	-8	1
CCc1nnc(SCC(=O)Nc2ccc3ccccc3c2)n1N	-2	0	-3	10	15	1
COc1ccc(-c2csc(C(C)(O)c3cccc(F)c3)n2)cc1 (stereo not given)	-11	-1	-11	37*	8	4
